# Experimental data: ChEMBL document CHEMBL5058577, “EUbOPEN Chemogenomics Library 2 (Multiplex)” (2022)
# Tested on: HEK-293T
# Test: Multiplex assay against HEK293T
# Format: toxicity, cell-based
# Conditions: human
# Outline: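 Live cells were stained at seeding with Hoechst33342, BioTracker Green Microtubule Cytoskeleton Dye, MitoTracker Red and Annexin V Alexa Fluor 680, then imaged on a CQ1 microscope at 37°C and 5% CO2 after compound addition. CellPathfinder machine-learning gating split cells into Hoechst high-intensity objects or normal cells. Normal cells were split into healthy, pyknosed or fragmented nuclei, and pyknosed cells into mitotic or apoptotic. Tubulin, mitochondrial-mass and membrane-permeability phenotypes are per cents of healthy-nucleus cells.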
# [1] = 12 h, 1 µM, compound concentration 1 uM, replicate 1
# [2] = 12 h, 1 µM, compound concentration 1 uM, replicate 2
# [3] = 12 h, 10 µM, compound concentration 10 uM, replicate 1
# [4] = 12 h, 10 µM, compound concentration 10 uM, replicate 2
# [5] = 24 h, 1 µM, compound concentration 1 uM, replicate 1
# [6] = 24 h, 1 µM, compound concentration 1 uM, replicate 2
# [7] = 24 h, 10 µM, compound concentration 10 uM, replicate 1
# [8] = 24 h, 10 µM, compound concentration 10 uM, replicate 2
# [9] = 48 h, 1 µM, compound concentration 1 uM, replicate 1
# [10] = 48 h, 1 µM, compound concentration 1 uM, replicate 2
# [11] = 48 h, 10 µM, compound concentration 10 uM, replicate 1
# [12] = 48 h, 10 µM, compound concentration 10 uM, replicate 2
smiles,measurement,setting,value
CC1(COc2ccc3c(c2)ncn3-c2ccc3cccc(N4CCC(N)CC4)c3n2)COC1 [CRENOLANIB],Population Apoptotic (%),[1],58%
same,Population Fragmented Nuclei (%),[1],14%
same,Population Healthy Nuclei (%),[1],79%
same,Population Hoechst High Intensity Objects (%),[1],3%
same,Population Membrane Permeable-Phenotype (%),[1],2%
same,Population Mitochondria Different-Phenotype (%),[1],23%
same,Population Mitotic Cells (%),[1],41%
same,Population Normal (%),[1],96%
same,Population Pyknosed Nuclei (%),[1],6%
same,Population Tubulin-Different-Phenotype (%),[1],46%
same,Total Cell Count,[1],412
same,Population Apoptotic (%),[2],34%
same,Population Fragmented Nuclei (%),[2],10%
same,Population Healthy Nuclei (%),[2],80%
same,Population Hoechst High Intensity Objects (%),[2],6%
same,Population Membrane Permeable-Phenotype (%),[2],1%
same,Population Mitochondria Different-Phenotype (%),[2],51%
same,Population Mitotic Cells (%),[2],65%
same,Population Normal (%),[2],93%
same,Population Pyknosed Nuclei (%),[2],8%
same,Population Tubulin-Different-Phenotype (%),[2],51%
same,Total Cell Count,[2],332
same,Population Apoptotic (%),[3],69%
same,Population Fragmented Nuclei (%),[3],67%
same,Population Healthy Nuclei (%),[3],13%
same,Population Hoechst High Intensity Objects (%),[3],67%
same,Population Membrane Permeable-Phenotype (%),[3],0%
same,Population Mitochondria Different-Phenotype (%),[3],84%
same,Population Mitotic Cells (%),[3],30%
same,Population Normal (%),[3],32%
same,Population Pyknosed Nuclei (%),[3],18%
same,Population Tubulin-Different-Phenotype (%),[3],68%
same,Total Cell Count,[3],423
same,Population Apoptotic (%),[4],55%
same,Population Fragmented Nuclei (%),[4],64%
same,Population Healthy Nuclei (%),[4],17%
same,Population Hoechst High Intensity Objects (%),[4],69%
same,Population Mitochondria Different-Phenotype (%),[4],90%
same,Population Mitotic Cells (%),[4],45%
same,Population Normal (%),[4],30%
same,Population Pyknosed Nuclei (%),[4],17%
same,Population Tubulin-Different-Phenotype (%),[4],50%
same,Total Cell Count,[4],376
same,Population Apoptotic (%),[5],29%
same,Population Fragmented Nuclei (%),[5],20%
same,Population Healthy Nuclei (%),[5],66%
same,Population Hoechst High Intensity Objects (%),[5],2%
same,Population Membrane Permeable-Phenotype (%),[5],2%
same,Population Mitochondria Different-Phenotype (%),[5],22%
same,Population Mitotic Cells (%),[5],70%
same,Population Normal (%),[5],97%
same,Population Pyknosed Nuclei (%),[5],12%
same,Population Tubulin-Different-Phenotype (%),[5],23%
same,Total Cell Count,[5],547
same,Population Apoptotic (%),[6],45%
same,Population Fragmented Nuclei (%),[6],15%
same,Population Healthy Nuclei (%),[6],73%
same,Population Hoechst High Intensity Objects (%),[6],6%
same,Population Membrane Permeable-Phenotype (%),[6],1%
same,Population Mitochondria Different-Phenotype (%),[6],33%
same,Population Mitotic Cells (%),[6],54%
same,Population Normal (%),[6],93%
same,Population Pyknosed Nuclei (%),[6],11%
same,Population Tubulin-Different-Phenotype (%),[6],35%
same,Total Cell Count,[6],415
same,Population Apoptotic (%),[7],72%
same,Population Fragmented Nuclei (%),[7],60%
same,Population Healthy Nuclei (%),[7],16%
same,Population Hoechst High Intensity Objects (%),[7],56%
same,Population Membrane Permeable-Phenotype (%),[7],0%
same,Population Mitochondria Different-Phenotype (%),[7],89%
same,Population Mitotic Cells (%),[7],27%
same,Population Normal (%),[7],43%
same,Population Pyknosed Nuclei (%),[7],23%
same,Population Tubulin-Different-Phenotype (%),[7],92%
same,Total Cell Count,[7],394
same,Population Fragmented Nuclei (%),[8],69%
same,Population Healthy Nuclei (%),[8],15%
same,Population Hoechst High Intensity Objects (%),[8],63%
same,Population Mitochondria Different-Phenotype (%),[8],94%
same,Population Normal (%),[8],36%
same,Population Pyknosed Nuclei (%),[8],14%
same,Population Tubulin-Different-Phenotype (%),[8],73%
same,Total Cell Count,[8],334
same,Population Apoptotic (%),[9],29%
same,Population Fragmented Nuclei (%),[9],19%
same,Population Healthy Nuclei (%),[9],72%
same,Population Hoechst High Intensity Objects (%),[9],1%
same,Population Membrane Permeable-Phenotype (%),[9],1%
same,Population Mitochondria Different-Phenotype (%),[9],17%
same,Population Mitotic Cells (%),[9],70%
same,Population Normal (%),[9],98%
same,Population Pyknosed Nuclei (%),[9],7%
same,Population Tubulin-Different-Phenotype (%),[9],10%
same,Total Cell Count,[9],844
same,Population Apoptotic (%),[10],47%
same,Population Fragmented Nuclei (%),[10],23%
same,Population Healthy Nuclei (%),[10],70%
same,Population Mitochondria Different-Phenotype (%),[10],21%
same,Population Mitotic Cells (%),[10],52%
same,Population Pyknosed Nuclei (%),[10],6%
same,Population Tubulin-Different-Phenotype (%),[10],14%
same,Total Cell Count,[10],639
same,Population Apoptotic (%),[11],86%
same,Population Fragmented Nuclei (%),[11],51%
same,Population Healthy Nuclei (%),[11],17%
same,Population Hoechst High Intensity Objects (%),[11],41%
same,Population Membrane Permeable-Phenotype (%),[11],0%
same,Population Mitochondria Different-Phenotype (%),[11],97%
same,Population Mitotic Cells (%),[11],13%
same,Population Normal (%),[11],59%
same,Population Pyknosed Nuclei (%),[11],30%
same,Population Tubulin-Different-Phenotype (%),[11],95%
same,Total Cell Count,[11],400
same,Population Apoptotic (%),[12],84%
same,Population Fragmented Nuclei (%),[12],47%
same,Population Healthy Nuclei (%),[12],22%
same,Population Hoechst High Intensity Objects (%),[12],49%
same,Population Mitochondria Different-Phenotype (%),[12],96%
same,Population Mitotic Cells (%),[12],15%
same,Population Normal (%),[12],50%
same,Population Tubulin-Different-Phenotype (%),[12],96%
same,Total Cell Count,[12],298
